According to ChEMBL document CHEMBL2417525, “In vitro pharmacological and toxicological effects of norterpene peroxides isolated from the Red Sea sponge Diacarnus erythraeanus on normal and cancer cells” (J Nat Prod, 2013):
Active and inactive are the calls of the source. The rule behind the calls is not given here.

Key:
[1] = test system: MCF7; experiment: Cytotoxicity against human MCF7 cells after 72 hrs by MTT assay; assay type: functional, cell-based
Summary of the method: (§1)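 MTT reduction read by spectrophotometry after 72 h compound exposure; growth measured as treated vs control optical density, IC50 taken as the concentration giving 50% growth reduction. Six replicates per condition. Cells grown in RPMI with 10% heat-inactivated FBS, 4 mM glutamine, gentamicin and penicillin–streptomycin; NHDF fibroblasts were instead kept in FGM-2 fibroblast medium.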

[2] = test system: SK-MEL-28; experiment: Cytotoxicity against human SK-MEL-28 cells after 72 hrs by MTT assay; assay type: functional, cell-based; summary of the method: as §1
[3] = test system: A549; experiment: Cytotoxicity against human A549 cells after 72 hrs by MTT assay; assay type: functional, cell-based; summary of the method: as §1
[4] = Cytotoxicity against human U373 cells after 72 hrs by MTT assay; assay type: functional, cell-based, U-373MG ATCC; summary of the method: as §1
[5] = Cytotoxicity against human Hs683 cells after 72 hrs by MTT assay; assay type: functional, cell-based, Hs 683; summary of the method: as §1
[6] = test system: U-251; experiment: Cytotoxicity against human U251 cells after 72 hrs by MTT assay; assay type: functional, cell-based; summary of the method: as §1
[7] = test system: PC-3; experiment: Cytotoxicity against human PC3 cells after 72 hrs by MTT assay; assay type: functional, cell-based; summary of the method: as §1
[8] = test system: U-373MG ATCC; experiment: Cytotoxicity against human U373 cells assessed as growth inhibition at 10 uM after 24 hrs by MTT assay; assay type: functional, cell-based
[9] = test system: B16-F10; experiment: Cytotoxicity against mouse B16F10 cells after 72 hrs by MTT assay; assay type: functional, cell-based; conditions: B16-F10, 72 h; summary of the method: as §1
[10] = test system: U-373MG ATCC; experiment: Induction of apoptosis in human U373 cells at 1 uM after 72 hrs by TUNEL staining; assay type: functional, cell-based
[11] = test system: SK-MEL-28; experiment: Cytotoxicity against human SK-MEL-28 cells assessed as growth inhibition at 10 uM after 24 to 72 hrs by quantitative video microscopic analysis; assay type: functional, cell-based
Summary of the method: (§2)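 Computer-assisted phase-contrast time-lapse microscopy in T25 flasks with 10 μM compound. Cells were counted on images at 6, 12, 24 h for U373 and A549, and at 24, 48, 72 h for SKMEL-28. Global growth is last-image count over first-image count. The ratio index is treated global growth over untreated control global growth. Run in triplicate.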

[12] = test system: U-373MG ATCC; experiment: Cytotoxicity against human U373 cells assessed as growth inhibition at 10 uM […] by quantitative video microscopic analysis; assay type: functional, cell-based; summary of the method: as §2
[13] = Induction of ROS production in human U373 cells at 10 uM after 72 hrs by flow cytometry; assay type: functional, U-373MG ATCC
Summary of the method: (§3)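 Hs683 and U373 glioma cells were exposed to 10 μM for 48 and 72 h; the positive control was 4 mM H2O2 for 1 h. Cells were then loaded with 20 μM DCFH-DA in phenol-red-free RPMI for 1 h at 37 °C, washed twice and detached. Fluorescence was measured by flow cytometry, run once in quadruplicate.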

[14] = test system: SK-MEL-28; experiment: Cytotoxicity against human SK-MEL-28 cells assessed as growth inhibition at 10 uM after 24 hrs by MTT assay; assay type: functional, cell-based
[15] = test system: A549; experiment: Cytotoxicity against human A549 cells assessed as growth inhibition at 10 uM […] by quantitative video microscopic analysis; assay type: functional, cell-based; summary of the method: as §2
[16] = test system: U-373MG ATCC; experiment: Induction of ROS production in human U373 cells at 10 uM after 48 hrs by flow cytometry; assay type: functional, cell-based; summary of the method: as §3
[17] = test system: NHDF; experiment: Cytotoxicity against human NHDF cells after 72 hrs by MTT assay; assay type: cell-based; summary of the method: as §1
[18] = test system: Hs 683; experiment: Induction of ROS production in human Hs683 cells at 10 uM after 72 hrs by flow cytometry; assay type: functional; summary of the method: as §3
[19] = test system: HBL-100; experiment: Cytotoxicity against human HBL100 cells after 72 hrs by MTT assay; assay type: cell-based; conditions: HBL-100, 72 h; summary of the method: as §1
[20] = test system: Hs 683; experiment: Induction of apoptosis in human Hs683 cells at 1 uM after 72 hrs by TUNEL staining; assay type: functional, cell-based
[21] = test system: LoVo; experiment: Cytotoxicity against human LoVo cells after 72 hrs by MTT assay; assay type: functional, cell-based; summary of the method: as §1
[22] = test system: A549; experiment: Cytotoxicity against human A549 cells assessed as growth inhibition at 10 uM after 24 hrs by MTT assay; assay type: functional, cell-based
[23] = test system: HaCaT; experiment: Cytotoxicity against human HaCaT cells after 72 hrs by MTT assay; assay type: cell-based; summary of the method: as §1
[24] = test system: PC-3; experiment: Induction of apoptosis in human PC3 cells at 1 uM after 72 hrs by TUNEL staining; assay type: functional
Summary of the method: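 TUNEL apoptosis staining with a commercial kit, read by flow cytometry. PC3 prostate cells were untreated or exposed to 1 μM for 72 h, four replicates. Kit-supplied lymphoma cells served as extra negative and positive controls.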

[25] = Homo sapiens, MCF7, 72 h, read-out: IC50
[26] = Homo sapiens, SK-MEL-28, 72 h, read-out: IC50
[27] = Homo sapiens, A549, 72 h, read-out: IC50
[28] = Homo sapiens, U373 MG, 72 h, read-out: IC50
[29] = Homo sapiens, Hs 683, 72 h, read-out: IC50
[30] = Homo sapiens, U-251, 72 h, read-out: IC50
[31] = Homo sapiens, PC-3, 72 h, read-out: IC50

SMILES | IC50 [1, 25] [µM] | IC50 [2, 26] [µM] | IC50 [3, 27] [µM] | IC50 [4, 28] [µM] | IC50 [5, 29] [µM] | IC50 [6, 30] [µM] | IC50 [7, 31] [µM] | other results
C=C1CCC[C@@H]2[C@@](C)(CC[C@@]3(C)CC[C@H]([C@H](C)C(=O)OC)OO3)[C@H](C)CC[C@@]12C | 36 | 44 | 24 | 53 | 35 | 54 | 44 | 
CC1=C(CC[C@]2(C)O[C@H]2CC[C@]2(C)CC[C@@H]([C@@H](C)C(=O)O)OO2)C(C)(C)CCC1 (relative stereo) | 4 | 15 | 3 | 4 | 3 |  | 1 | 
C=C1CCC[C@@H]2[C@@H](CC[C@@]3(C)CC[C@H]([C@H](C)C(=O)O)OO3)[C@H](C)CC[C@@]12C [SIGMOSCEPTRELLIN B] | > 100 | > 100 | > 100 | > 100 | > 100 | > 100 | > 100 | 
C/C(=C\CC[C@]1(C)CC[C@@H]([C@@H](C)C(=O)O)OO1)CCC12OC1(C)CCCC2(C)C (relative stereo) | 6 | 22 | 3 | 7 | 3 |  | 2 | 
COC(=O)[C@@H](C)[C@H]1CC[C@@](C)(CCC2=C(C)CCCC2(C)C)OO1 |  |  |  |  |  |  |  | IC50 ([1]; mcf7): ND(Unstable); IC50 ([2]; sk-mel-28): ND(Unstable); IC50 ([3]; a549): ND(Unstable); IC50 ([4]; u-373mg atcc): ND(Unstable); IC50 ([5]; hs 683): ND(Unstable); IC50 ([6]; u-251): ND(Unstable); IC50 ([7]; pc-3): ND(Unstable)
COC(=O)[C@H](C)[C@H]1CC[C@@](C)(CCC2=C(C)CCCC2(C)C)OO1 [NUAPAPUIN A METHYL ESTER] | 51 | 80 | 25 | 99 | 38 | 91 | 80 | 
CC1=C(CC/C(C)=C/CC[C@@]2(C)CC[C@H]([C@H](C)C(=O)O)OO2)C(C)(C)CCC1 | 7 | 8 | 3 | 7 | 4 | 8 | 8 | growth inhibition (GI) [8]: Active; IC50 [9]: 3 µM; Activity [10]: inactive; growth inhibition (GI) [11]: Active; growth inhibition (GI) [12]: Active; Activity [13]: 30%; growth inhibition (GI) [14]: Active; growth inhibition (GI) [15]: Active; Activity [16]: Active; IC50 [17]: 26 µM; Activity [18]: 30%; IC50 [19]: 3 µM; Activity [20]: inactive; IC50 [21]: 6 µM; growth inhibition (GI) [22]: Active; IC50 [23]: 23 µM
O=C1N[C@@H]2C(=C[C@H](O)[C@@H](O)[C@H]2O)c2cc3c(c(O)c21)OCO3 [NARCICLASINE] |  |  |  |  |  |  |  | Activity [24]: >85%
C=C1CCCC(C)(C)C1(O)CC/C(C)=C/CC[C@]1(C)CC[C@@H]([C@@H](C)C(=O)O)OO1 (stereo partly specified) [HURGHAPEROXIDE] | 45 | 73 | 31 | 83 | 37 | 87 | 73 | 
